Shown are actives, neighbours in structure and some others; about 8.7% of the full set was active somewhere.
PostGolgi yeast: growth inhibition of a yeast mutant, post-Golgi transport screen | post-Golgi transport phenotypic cell assay | inhibition, % at 10 µM | actives 0.9% (n = 98,000);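 also: yeast cells grown in 1536-well plates; yeast grown about 18 h at 30C before absorbance read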
Pyk2 oligo antag: Pyk2 (human) oligomerization antagonism. Q293 cells, Pyk2 FERM NanoBiT luminescence; stronger effect = lower value. z-score (the deposit names both 25 µM and 10 µM). actives 0.83% (n = 99,000). AID 1347419;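 active = Z-score of -3 or lower, scaled per plate to the spread of control and sample wells; inactive = z-score above -3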;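 also: negative z-score means lost luminescence so less FERM oligomerization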
Target sequence (Q14289 whole entry, looked up): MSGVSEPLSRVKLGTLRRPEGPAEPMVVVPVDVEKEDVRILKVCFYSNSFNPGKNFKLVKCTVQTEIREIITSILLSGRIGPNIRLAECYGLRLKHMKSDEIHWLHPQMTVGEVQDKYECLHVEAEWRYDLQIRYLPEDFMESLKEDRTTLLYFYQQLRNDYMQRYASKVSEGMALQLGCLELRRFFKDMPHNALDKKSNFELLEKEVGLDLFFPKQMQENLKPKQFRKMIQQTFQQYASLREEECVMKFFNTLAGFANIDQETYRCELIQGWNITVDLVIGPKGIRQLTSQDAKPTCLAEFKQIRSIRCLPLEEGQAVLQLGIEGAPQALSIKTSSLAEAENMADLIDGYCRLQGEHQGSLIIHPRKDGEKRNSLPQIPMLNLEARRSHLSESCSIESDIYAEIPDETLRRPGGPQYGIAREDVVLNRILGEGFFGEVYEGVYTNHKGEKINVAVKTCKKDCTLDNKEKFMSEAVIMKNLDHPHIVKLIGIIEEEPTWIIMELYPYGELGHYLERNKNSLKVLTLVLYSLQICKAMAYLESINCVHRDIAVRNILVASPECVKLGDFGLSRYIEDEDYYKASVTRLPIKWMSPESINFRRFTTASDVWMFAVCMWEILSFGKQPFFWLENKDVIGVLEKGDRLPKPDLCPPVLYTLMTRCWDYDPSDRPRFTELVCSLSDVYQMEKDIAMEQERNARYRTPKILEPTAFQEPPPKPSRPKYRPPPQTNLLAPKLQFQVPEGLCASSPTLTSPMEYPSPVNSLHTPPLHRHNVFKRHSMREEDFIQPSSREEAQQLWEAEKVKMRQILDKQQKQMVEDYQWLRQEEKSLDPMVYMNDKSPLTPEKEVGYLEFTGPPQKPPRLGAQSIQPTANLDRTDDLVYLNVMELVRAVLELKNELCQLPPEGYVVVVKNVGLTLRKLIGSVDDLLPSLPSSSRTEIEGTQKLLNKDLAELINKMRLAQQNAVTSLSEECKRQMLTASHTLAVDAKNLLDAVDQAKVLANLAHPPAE
Cav3 T inh: inhibitors of human Cav3.2 T-type calcium channel; O95180; Cav3.2-expressing cells, Fluo-4 calcium fluorescence FDSS; stronger effect = lower value; B-score at 10 µM; actives 4% (n = 100,000);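 active = single-dose well whose peak fluorescence ratio is a statistical outlier from its plate by either plate-standardised score or position-corrected B-score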
Ecoli WT expand: E. coli BW25113 growth inhibition, expanded screen; OD600 absorbance; growth inhibition, % at 100 µM; actives 0.15% (n = 98,000);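 active = growth inhibition above about 50% at one test dose, limit read from the data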;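 also: growth measured after 20 h incubation at 37 °C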
tolC growth inh: growth inhibitors of E. coli BW25113 tolC mutant; AID 573; actives 2.2% (n = 65,000); growth inhibition, % at 10 µM (by protocol); OD615;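 active = growth inhibition at or above a cutoff equal to the mean over every tested compound plus 3 SD, cut at about 60% in these data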;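 also: growth measured after 20 h incubation at 37 °C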
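Doses: one dose of 10 µM final / Material: E. coli BW25113 ΔtolC::kan, tolC deletion mutant strain / Buffer or medium: LB with kanamycin 50 µg/mL / Evaluation: percent growth inhibition / Detection: optical density read at 615 nm / Incubation: 37 °C, 20 h exposure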
PostGolgi ctrl: inhibits growth of the yeast control strain. efflux-deficient yeast background strain, growth absorbance A615, 16 h. inhibition, % at 10 µM. actives 5% (n = 98,000). AID 738
An asterisk follows results filed as active. Rule as the data show it, unless noted: active = inhibition above about 30%; inactive = the rest.

Screening Cc1nn(C2CCCCC2)c(N)c1-c1ccccc1 returned PostGolgi yeast -0.8, Pyk2 oligo antag -0.26, Cav3 T inh -3.37*, Ecoli WT expand 7.0, tolC growth inh 1.6 and PostGolgi ctrl 1.1.
For O=C(Nc1ccc2c(c1)N(Cc1ccccc1)C(=O)c1ccccc1S2)NC1CC1 the results were PostGolgi yeast -5.7, Pyk2 oligo antag -3.14*, Cav3 T inh -0.766, Ecoli WT expand -3.0 and PostGolgi ctrl 7.5.
Screening C=CCSc1nccc(-c2nn(-c3ccc(C)cc3)ccc2=O)n1 returned PostGolgi yeast 1.9, Pyk2 oligo antag 1.22, Cav3 T inh -0.708, Ecoli WT expand -20.0 and PostGolgi ctrl 34.2*.
CCCC/C(C)=N/NC(=O)C(=O)NCCc1ccccc1 was read as PostGolgi yeast 5.1, Pyk2 oligo antag -0.38, Cav3 T inh -1.04, Ecoli WT expand -8.0 and PostGolgi ctrl 18.3.
`CC(=O)C1=C(C)NC(C)=C(C(C)=O)C1c1ccc(-c2ccccc2Cl)o1` gave PostGolgi yeast -5.0, Pyk2 oligo antag 2.98, Cav3 T inh -5.56*, Ecoli WT expand 3.0, tolC growth inh 14.2 and PostGolgi ctrl 5.9.
For CCCCCOc1ccc(CSC(=N)N)cc1[N+](=O)[O-] the results were PostGolgi yeast -3.3, Pyk2 oligo antag -1.18, Cav3 T inh 0.167, Ecoli WT expand 100.0* and PostGolgi ctrl 6.4.
For CC(C)N1CCC2(CC1)N=C(c1ccc3c(c1)OCO3)CC(c1cc(Cl)ccc1O)N2 (configuration not stated) the results were PostGolgi yeast 15.0, Pyk2 oligo antag -1.82, Cav3 T inh -2.35, Ecoli WT expand 29.0, tolC growth inh 100.0* and PostGolgi ctrl 50.1*.
`COc1ccc(S(=O)(=O)Nc2cc(C)ccc2OC)cc1C` gave PostGolgi yeast -8.0, Pyk2 oligo antag -1.81, Cav3 T inh -7.65*, Ecoli WT expand 4.0, tolC growth inh 14.4 and PostGolgi ctrl 26.9.
`CCOC(=O)NC(Nc1cc(C)ccn1)(C(F)(F)F)C(F)(F)F` gave PostGolgi yeast -1.0, Pyk2 oligo antag 0.29, Cav3 T inh 0.789, Ecoli WT expand 1.0, tolC growth inh -2.8 and PostGolgi ctrl -9.9.
Screening CCN(CCNC(=O)C1CCN(Cc2nc(-c3ccc(Cl)cc3)oc2C)CC1)c1ccccc1 returned PostGolgi yeast 2.5, Pyk2 oligo antag -0.02, Cav3 T inh -8.4*, Ecoli WT expand 12.0, tolC growth inh 6.9 and PostGolgi ctrl 23.3.
Screening Cc1occc1-c1nnc(SCC(=O)Nc2ccccc2)n1Cc1ccccc1 returned PostGolgi yeast 5.3, Pyk2 oligo antag -0.84, Cav3 T inh -2.53, Ecoli WT expand -2.0, tolC growth inh 23.1 and PostGolgi ctrl 6.9.
`CCOC(=O)N1CCN(C(=O)Cc2ccc(C)cc2)CC1` gave PostGolgi yeast 3.0, Pyk2 oligo antag 0.3, Cav3 T inh 0.139, Ecoli WT expand -2.0, tolC growth inh -16.1 and PostGolgi ctrl 4.5.
For CC1CC(C)CN(c2ncc3c(n2)CC(c2ccccc2)CC3=O)C1 (configuration not stated) the results were PostGolgi yeast 5.0, Pyk2 oligo antag 0.46, Cav3 T inh -2.49, Ecoli WT expand -11.0, tolC growth inh 34.8 and PostGolgi ctrl 50.0*.
Screening Cn1c(=O)[nH]c(=O)c2[nH]c(CN3CCN(Cc4ccccc4)CC3)nc21 returned Cav3 T inh -0.0166 and tolC growth inh -18.1.
CC(=O)N=c1sc(C(C)(C)C)c(C)n1C was read as PostGolgi yeast -8.6, Pyk2 oligo antag 0.33, Cav3 T inh -0.063, Ecoli WT expand 5.0, tolC growth inh -3.3 and PostGolgi ctrl 6.5.
Screening O=C(CCNS(=O)(=O)c1cccc2nonc12)NCCc1ccc(Cl)cc1 returned PostGolgi yeast 18.0, Pyk2 oligo antag 0.74, Cav3 T inh -0.12, Ecoli WT expand 2.0, tolC growth inh 5.8 and PostGolgi ctrl 8.6.
O=S(=O)(N/N=C\C=C\c1ccccc1)c1ccc(Cl)cc1 was read as PostGolgi yeast -7.7, Pyk2 oligo antag 1.1, Cav3 T inh -2.22, Ecoli WT expand -8.0 and PostGolgi ctrl 19.3.
Screening O=C(COc1cccc(OC(F)F)c1)Nc1ccc(SC(F)F)cc1 returned PostGolgi yeast -11.6, Pyk2 oligo antag 2.17, Cav3 T inh -4.8, Ecoli WT expand 5.0, tolC growth inh 70.0* and PostGolgi ctrl 30.8*.
For COc1cc2c(cc1NC(=O)CSc1nnc(Cc3cccs3)n1Cc1ccco1)oc1ccccc12 the results were PostGolgi yeast 1.0, Pyk2 oligo antag -2.59, Cav3 T inh -3.06, Ecoli WT expand -4.0 and PostGolgi ctrl 33.0*.
Screening Cn1c(=O)c2c(nc(N3CCNCC3)n2Cc2cccc3ccccc23)n(C)c1=O returned PostGolgi yeast -4.3, Pyk2 oligo antag 0.27, Cav3 T inh 0.167, Ecoli WT expand 4.0, tolC growth inh -31.9 and PostGolgi ctrl 8.2.
For CCCCNC(=O)CS(=O)Cc1nc(-c2ccc(C)cc2)oc1C (configuration not stated) the results were PostGolgi yeast 2.5, Cav3 T inh -2.35, Ecoli WT expand -4.0, tolC growth inh -5.6 and PostGolgi ctrl -4.1.
`Cc1ccc(C(=C2C3C=CC2C2C(=O)NC(=O)C32)c2ccc(C)cc2)cc1` (configuration not stated) gave PostGolgi yeast -1.2, Pyk2 oligo antag -2.01, Cav3 T inh 0.104, Ecoli WT expand 6.0 and PostGolgi ctrl 55.1*.
`O=c1cc(-c2ccccc2)nc(N2CCN(Cc3ccccc3)CC2)[nH]1` gave PostGolgi yeast 12.9, Pyk2 oligo antag -0.99, Ecoli WT expand 10.0, tolC growth inh 19.8 and PostGolgi ctrl 38.9*.
Screening O=C(CCc1nc2cccnc2n1Cc1ccccc1)NCCc1ccc(Cl)cc1 returned PostGolgi yeast 6.8, Pyk2 oligo antag -1.07, Cav3 T inh -7.21*, Ecoli WT expand 6.0 and PostGolgi ctrl 7.1.
Cc1ccnc(NS(=O)(=O)c2ccc(NC(=O)C34CC5CC(C)(CC(C)(C5)C3)C4)cc2)n1 was read as PostGolgi yeast 0.0, Pyk2 oligo antag -0.23, Cav3 T inh -0.969, Ecoli WT expand -9.0 and PostGolgi ctrl -6.2.
COc1cccc(CNc2cnc3ccccc3c2)c1O was read as Pyk2 oligo antag -1.5 and Cav3 T inh -4.5*.
`O=C1CC(O)(C(F)F)Oc2ccc3ccccc3c21` (configuration not stated) gave PostGolgi yeast -9.8, Pyk2 oligo antag -0.6, Ecoli WT expand 15.0, tolC growth inh 33.7 and PostGolgi ctrl 11.2.
CCCn1c(SCC(=O)Nc2ccccc2-c2ccccc2)nnc1-c1ccoc1C was read as PostGolgi yeast 0.8, Pyk2 oligo antag -0.22, Cav3 T inh -5.88*, Ecoli WT expand -6.0, tolC growth inh 25.9 and PostGolgi ctrl 13.6.
O=C1NCCCC1C(=O)N1CCN(C(=O)C2CCCNC2=O)CC1 (configuration not stated) was read as tolC growth inh -26.9.

Bioassay records as filed in PubChem BioAssay.
